The results in this text go back to ChEMBL document CHEMBL1142933, “Rational design of novel, potent small molecule pan-selectin antagonists” (J Med Chem, 2007).

As a reminder, the inhibition is the relative decrease from the control value, in per cent. A word on the IC50: it is the point on the concentration scale where inhibition reaches its midpoint. A higher IC50 goes with weaker potency.

A value given as a limit tells only on which side of the number the result lay.

Assay [1] deals with T1, L-selectin (Homo sapiens) (UniProt P14151).
T1 sequence (whole entry): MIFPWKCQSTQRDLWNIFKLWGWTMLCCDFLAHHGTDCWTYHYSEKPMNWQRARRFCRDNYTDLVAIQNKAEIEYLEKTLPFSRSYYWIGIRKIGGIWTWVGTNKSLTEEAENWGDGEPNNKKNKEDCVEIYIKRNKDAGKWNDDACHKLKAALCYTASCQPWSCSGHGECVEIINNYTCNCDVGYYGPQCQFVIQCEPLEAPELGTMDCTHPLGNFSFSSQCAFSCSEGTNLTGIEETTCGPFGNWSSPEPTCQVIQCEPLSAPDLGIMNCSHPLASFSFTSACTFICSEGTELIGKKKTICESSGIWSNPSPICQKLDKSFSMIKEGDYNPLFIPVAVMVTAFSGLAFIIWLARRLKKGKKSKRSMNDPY
Nature of the assay: Inhibition of human L-selectin after 2 hrs at 100 uM. Summed up:
(§1)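 Human E-, P- or L-selectin/Fc chimera (0.61 nM) captured on anti-Fc-coated wells, then incubated 2 h at 37 °C with peroxidase-streptavidin-complexed sLeX-tyrosine sulfate polyacrylamide ligand plus compound at 100 µM in HEPES buffer pH 7.4 with CaCl2, 1% DMSO. Bound ligand measured by TMB, OD 450 vs 620 nm; % inhibition reported.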

Assay [2] addresses T2, P-selectin (Homo sapiens) (UniProt P16109).
T2 sequence (whole entry): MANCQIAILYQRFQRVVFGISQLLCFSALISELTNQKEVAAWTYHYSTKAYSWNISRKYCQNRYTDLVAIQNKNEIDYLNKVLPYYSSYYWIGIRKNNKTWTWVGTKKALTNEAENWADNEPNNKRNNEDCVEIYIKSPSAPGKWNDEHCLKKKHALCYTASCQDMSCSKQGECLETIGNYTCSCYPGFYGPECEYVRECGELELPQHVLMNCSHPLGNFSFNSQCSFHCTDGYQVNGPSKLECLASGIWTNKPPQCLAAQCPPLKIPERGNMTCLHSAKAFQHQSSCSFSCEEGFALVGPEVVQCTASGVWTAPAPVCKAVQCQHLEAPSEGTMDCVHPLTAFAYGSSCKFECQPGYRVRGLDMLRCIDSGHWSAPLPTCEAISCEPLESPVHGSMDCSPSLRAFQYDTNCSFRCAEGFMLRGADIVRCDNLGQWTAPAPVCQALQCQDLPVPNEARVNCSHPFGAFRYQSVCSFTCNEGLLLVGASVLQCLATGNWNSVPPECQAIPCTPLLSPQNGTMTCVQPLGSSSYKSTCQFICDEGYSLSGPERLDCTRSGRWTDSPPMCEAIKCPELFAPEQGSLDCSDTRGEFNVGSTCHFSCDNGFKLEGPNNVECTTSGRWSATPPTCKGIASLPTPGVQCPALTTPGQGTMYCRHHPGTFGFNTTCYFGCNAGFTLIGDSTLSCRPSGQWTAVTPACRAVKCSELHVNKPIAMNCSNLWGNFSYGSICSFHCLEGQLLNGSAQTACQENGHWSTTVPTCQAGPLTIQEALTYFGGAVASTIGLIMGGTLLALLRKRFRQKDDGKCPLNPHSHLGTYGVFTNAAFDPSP
Nature of the assay: Inhibition of human P-selectin after 2 hrs at 100 uM. Summed up: as §1

Assay [3] addresses T3, E-selectin (Homo sapiens) (UniProt P16581).
T3 sequence (whole entry): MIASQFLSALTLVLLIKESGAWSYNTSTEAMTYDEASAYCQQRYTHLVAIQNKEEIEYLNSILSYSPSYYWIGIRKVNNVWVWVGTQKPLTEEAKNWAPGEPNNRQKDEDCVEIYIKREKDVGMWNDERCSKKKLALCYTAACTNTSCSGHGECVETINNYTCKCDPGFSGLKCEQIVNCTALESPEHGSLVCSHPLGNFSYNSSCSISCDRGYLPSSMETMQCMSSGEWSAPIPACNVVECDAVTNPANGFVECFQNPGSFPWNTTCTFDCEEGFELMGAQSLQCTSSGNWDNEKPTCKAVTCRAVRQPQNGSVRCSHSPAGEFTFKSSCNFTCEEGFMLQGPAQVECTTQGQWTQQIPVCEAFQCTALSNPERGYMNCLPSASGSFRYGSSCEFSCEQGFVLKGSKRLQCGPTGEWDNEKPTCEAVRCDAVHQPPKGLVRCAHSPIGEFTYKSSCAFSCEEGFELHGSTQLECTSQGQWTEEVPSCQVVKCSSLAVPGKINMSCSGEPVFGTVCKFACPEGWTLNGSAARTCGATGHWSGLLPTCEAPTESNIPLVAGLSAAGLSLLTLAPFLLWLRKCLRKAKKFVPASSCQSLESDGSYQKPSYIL
Description: Inhibition of human E-selectin after 2 hrs at 100 uM. The method, boiled down: as §1

Assay [4] relates to HL-60. Nature of the assay: Inhibition of attachment of HL60 cells to P-selectin at 109 uM after 5 mins. The assay is classed as functional. The conditions noted are these: Homo sapiens, HL-60, 5 min. The method, boiled down:
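Dishes coated with E- or P-selectin/Fc chimera, blocked with BSA, mounted in a parallel flow chamber run recirculating; HL-60 cells at 2.4 million/mL final. Mean inhibition as % of vehicle control from mean cells/field of at least two independent experiments.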

Another assay has as its target T4, E-selectin (Homo sapiens, UniProt P16581).
T4 sequence (P16581 whole entry): T3 sequence (whole entry)
Nature of the assay: Inhibition of human E-selectin after 2 hrs. Summed up:
(§2)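 Biotinylated sLeX-tyrosine sulfate polyacrylamide complexed with streptavidin-peroxidase added with compound at varying concentrations (HEPES pH 7.4, 1 mM CaCl2, 1% DMSO), 2 h 37 °C. TMB read-out, OD 450 vs 620 nm.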

The target in the next assay is T5, P-selectin (Homo sapiens, UniProt P16109).
T5 sequence (P16109 whole entry): T2 sequence (whole entry)
Description: Inhibition of human P-selectin after 2 hrs. Summed up: as §2

Assay [5] concerns HL-60. Description: Inhibition of attachment of HL60 cells to E-selectin at 109 uM after 5 mins. The format is functional. The conditions noted are these: Homo sapiens, HL-60, 5 min. The method, boiled down:
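Dishes coated with E- or P-selectin/Fc chimera, blocked with BSA, mounted in a parallel flow chamber run recirculating; HL-60 cells at 2.4 million/mL final. Cells attached after 5 min continuous flow at calculated shear 1 dyn/cm², with 109 µM compound or DMSO vehicle, counted in five low power fields. Mean inhibition as % of vehicle control from mean cells/field of at least two independent experiments.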

The target in a further assay is T6, L-selectin (Homo sapiens, UniProt P14151).
T6 sequence (P14151 whole entry): T1 sequence (whole entry)
Nature of the assay: Inhibition of human L-selectin after 2 hrs. The method, boiled down: as §2

As for `O=c1cc(-c2ccccc2)oc2cc(O)cc(O)c12`, the inhibition is 4.3% in assay [1], -5.3% in assay [2] and 15% in assay [3].
With `O=C(O)Cc1ccc(-c2ccccc2NC(=O)c2ccc(-c3ccc(O)c(O)c3O)cc2)s1`, the results for the inhibition at 109 µM in the assay on HL-60 [4] and in the assay with HL-60 [5] were 58% and 33%, respectively. Also, the IC50 is 48 µM against E-selectin, 1.1 µM at P-selectin and 1.6 µM at L-selectin.
The corresponding values for `O=C(O)Cc1ccc(-c2ccccc2NC(=O)/C=C/c2cc(O)c(O)c(O)c2)s1` are 23%, 28%, 48.6 µM, 19.5 µM and 21.3 µM.
With `O=c1cc(-c2ccccc2)oc2cc(O)c(O)c(O)c12`, the results for the inhibition in assay [1], in assay [2] and in assay [3] were 51.7%, 52% and 37.6%, respectively.
For `Oc1cccc(O)c1O` [PYROGALLOL], the inhibition at 109 µM in the assay on HL-60 [4] turned out to be 24%; with HL-60 [5], 47%. Besides, the inhibition stood at 13.5% in assay [1], 1.7% in assay [2] and 8.3% in assay [3].
Consider `O=C(O)Cc1cccc(-c2ccccc2NC(=O)CCc2cc(O)c(O)c(O)c2)c1`, for which the inhibition at 109 µM in the assay on HL-60 [4] was determined as 22%; in the assay on HL-60 [5] it was 20%. Moreover, the IC50 was determined as 85.4 µM against E-selectin, 43.2 µM against P-selectin and 64.9 µM at L-selectin.
With `O=C(O)C1=C[C@@H](O)[C@@H](O)[C@H](O)C1`, the inhibition in assay [1] is 12.2%; in assay [2] it was -1%; in assay [3], 25.6%.
Turning to `O=C(O)Cc1ccc(-c2ccccc2NC(=O)c2cccc(-c3cc(O)c(O)c(O)c3)c2)s1`, the inhibition at 109 µM with HL-60 [4] came to 45%; in the assay on HL-60 [5], 32%. Besides, the IC50 at E-selectin is over 500 µM; at P-selectin, 21.8 µM; against L-selectin, 37.6 µM.
For `O=C(O)Cc1ccc(-c2cccc(NC(=O)c3cccc(-c4ccc(O)c(O)c4O)c3)c2)s1`, the inhibition at 109 µM worked out at 93% in the assay on HL-60 [4] and 58% in the assay on HL-60 [5]. Besides, the IC50 worked out at 15.7 µM on E-selectin, 0.74 µM on P-selectin and 1.1 µM at L-selectin.
Consider `O=c1c(O)cccc2cc(O)c(O)c(O)c12`, for which the inhibition in assay [1] was found to be 83.6%; in assay [2] it was 77%; in assay [3], 3.1%.
The corresponding values for `O=C(O)c1cccc(O)c1O` are 1.1%, -3% and 6%.
Take `O=C(O)c1ccc(O)c(O)c1`: the inhibition amounted to 1.3% in assay [1] and 19.5% in assay [3].
